{"source": "paper PMC4224566", "about": "(Molecular Pharmaceutics, 2014)", "format": "physicochemical", "settings": "0.5 M pH 4.0 acetate buffer, 1 mg/mL, 100 °C, analytical HPLC, LC-MS", "outline": "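Each peptide (about 0.1 mL) was heated in a sealed plastic tube, cooled, and then analysed by reversed-phase C18 analytical HPLC with UV detection. The HPLC ran at 1 mL/min: 5% acetonitrile/0.1% TFA in water/0.1% TFA for 5 min, then rising by 2%/min to 65%. Samples showing decomposition were run on a separate LC-MS. Samples with little or none were heated 30 min more and re-analysed.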"}
{"substance": "Ph-NCS-E[c(RGDfK)]2 [compound 10]", "values": [{"measurement": "release of monomer after 10 min heating", "result": "obvious release of c(RGDfK)"}]}
